In PMC7103123 (Toxicology and Applied Pharmacology, 2017):

Legend:
ST cells = assay: Cytotoxicity assay in TGEV infected ST cells; assay type: cell-based, swine; details: read-out: ST CC50; cytotoxicity in TGEV infected ST cells at 6 h.p.i.
In short: (§1)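 Cytotoxicity is measured in TGEV-infected ST cells in parallel with the immunofluorescence replication assay, with compound pretreatment for 1 h. CC50 is read at 6 h.p.i. Means ± S.D. come from 3–5 independent experiments, each in duplicate.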

[1] = system: caspase-3 activation in TGEV infected ST cells; assay: Western blot for TGEV induced caspase-3 activation in ST cells; assay type: cell-based, swine; details: 1 μM, 18 h.p.i.
In short: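 TGEV-infected swine testicular (ST) cells were treated with test compound at the indicated concentrations and harvested at 18 h post-infection. Lysates were analysed by western blot with antibodies against caspase-3 to detect its activation, plus TGEV N protein and β-actin as the loading control. A reference anti-TGEV compound served as the positive control.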

[2] = Cytotoxicity assay in TGEV infected ST cells; assay type: cell-based, swine; details: swine
In short: as §1

TGEV [3] = assay: Cytopathic effect assay in TGEV infected ST cells; assay type: cell-based, porcine transmissible gastroenteritis virus; details: 1 μM, TGEV 3.5 MOI, 18 h.p.i.
In short: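 ST cells are pretreated with test compound for 1 h, then TGEV-infected at MOI 3.5, with mock-infected controls. At 18 h.p.i., cytopathic effect (rounding, enlargement, syncytia, detachment) is scored and viability is measured by MTS. Survival is compared with vehicle-treated infected cells by Student t-test. Three independent experiments.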

TGEV [4] = assay: Effect of Na^+/K^+-ATPase activators on TGEV activity in ST cells; assay type: cell-based, porcine transmissible gastroenteritis virus; details: Fig. 4D-b
TGEV [5] = assay: Anti-TGEV IC50 of cardenolides alone or combined with aldosterone or Db cAMP; assay type: cell-based, porcine transmissible gastroenteritis virus; details: Fig. 4D-c
Na^+/K^+-ATPase = Na^+/K^+-ATPase protein level in ST cells; assay type: cell-based, swine; details: Fig. 4D-a
TGEV N protein = assay: Western analysis for TGEV N protein expression in infected ST cells; assay type: cell-based, porcine transmissible gastroenteritis virus
In short: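 Western blot for TGEV N protein in infected ST cells. In the titer-linked set, compound is added 1 h before TGEV (0.01 MOI), with 22 h incubation at 37 °C. Adherent cells are harvested for blotting while supernatants go to titration. Three or more independent experiments.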

| Compound | CC50 (ST cells) [µM] | CC50 at 6 h post infection [2] [µM] | also measured |
| --- | --- | --- | --- |
| Reevesioside C | > 50 |  |  |
| Reevesioside F | > 10 |  | protection against caspase-3 activation [1]: strong protection |
| Reevesioside B | > 50 |  |  |
| C[C@H]1O[C@@H](O[C@H]2[C@@H](O)C[C@H](O[C@H]3[C@@H](O)C[C@H](O[C@H]4CC[C@@]5(C)[C@H](CC[C@@H]6[C@@H]5C[C@@H](O)[C@]5(C)[C@@H](C7=CC(=O)OC7)CC[C@]65O)C4)O[C@@H]3C)O[C@@H]2C)C[C@H](O)[C@@H]1O [Digoxin, digoxin] |  | > 10 |  |
| COc1cc2c3c(c4cc(OC)c(OC)cc4c2cc1OC)CN1CCC[C@@H]1C3 [Tylophorine] |  | > 10 | protection against cytopathic effect (TGEV [3]): displayed protection |
| Reevesioside H /epi-Reevesioside H | > 50 |  |  |
| C[C@@H]1O[C@@H](O[C@H]2C[C@@H](O)[C@]3(CO)[C@H]4[C@H](O)C[C@]5(C)[C@@H](C6=CC(=O)OC6)CC[C@]5(O)[C@@H]4CC[C@]3(O)C2)[C@H](O)[C@H](O)[C@H]1O [Ouabain, ouabain] |  | > 10 | protection against caspase-3 activation [1]: strong protection |
| C[C@]12CCC(=O)C=C1CC[C@@H]1[C@@H]2[C@@H](O)C[C@]2(C=O)[C@@H](C(=O)CO)CC[C@@H]12 [Aldosterone, aldosterone] |  |  | infectivity of TGEV (TGEV [4]): increased the infectivity; effect on anti-TGEV activity of cardenolides (TGEV [5]): able to antagonize; Na^+/K^+-ATPase protein level in ST cells (Na^+/K^+-ATPase): moderately augmented |
| CCCC(=O)Nc1ncnc2c1ncn2[C@@H]1O[C@@H]2COP(=O)([O-])O[C@H]2[C@H]1OC(=O)CCC.[Na+] [Db cAMP, N6,2′-O-Dibutyryladenosine 3′,5′-cyclic monophosphate sodium salt] |  |  | infectivity of TGEV (TGEV [4]): increased the infectivity; effect on anti-TGEV activity of cardenolides (TGEV [5]): able to antagonize; Na^+/K^+-ATPase protein level in ST cells (Na^+/K^+-ATPase): moderately augmented |
| Reevesioside E | > 50 |  |  |
| Reevesioside I /epi-Reevesioside I | > 50 |  |  |
| C[C@]12CC[C@H](O)C[C@H]1CC[C@@H]1[C@@H]2CC[C@]2(C)[C@@H](C3=CC(=O)OC3)CC[C@]12O [Digitoxigenin, digitoxigenin] |  | > 10 |  |
| CO[C@H]1C[C@H](O[C@H]2CC[C@@]3(C)[C@H](CC[C@@H]4[C@@H]3CC[C@]3(C)[C@@H](C5=CC(=O)OC5)[C@@H](OC(C)=O)C[C@]43O)C2)O[C@@H](C)[C@@H]1O [Oleandrin, oleandrin] |  | > 10 | protection against caspase-3 activation [1]: strong protection; N protein expression in TGEV infected ST cells (TGEV N protein; TGEV 0.01 MOI, 22 h.p.i. (Fig. 3B)): dose dependant manner; N protein expression by western analyses in TGEV infected ST cells (TGEV N protein; various doses (Fig. 1D)): dose dependent manner of decreases |
| Reevesioside D | > 50 |  |  |
| C[C@H]1O[C@@H](O[C@H]2[C@@H](O)C[C@H](O[C@H]3[C@@H](O)C[C@H](O[C@H]4CC[C@@]5(C)[C@H](CC[C@@H]6[C@@H]5CC[C@]5(C)[C@@H](C7=CC(=O)OC7)CC[C@]65O)C4)O[C@@H]3C)O[C@@H]2C)C[C@H](O)[C@@H]1O [Digitoxin, digitoxin] |  | > 10 | protection against caspase-3 activation [1]: strong protection |
